Experimental data from ChEMBL document CHEMBL1932952, “Synthesis and biochemical analysis of 2,2,3,3,4,4,5,5,6,6,7,7-dodecafluoro-N-hydroxy-octanediamides as inhibitors of human histone deacetylases” (Bioorg Med Chem, 2012).

Experiments:
[1] = biological target: T1, Protein deacetylase HDAC6 (Homo sapiens, UniProt Q9UBN7); assay: Inhibition of recombinant human HDAC6 using Boc-L-Lys(acetyl)-MCA as substrate by fluorogenic enzymatic assay
T1 sequence (Q9UBN7 whole entry): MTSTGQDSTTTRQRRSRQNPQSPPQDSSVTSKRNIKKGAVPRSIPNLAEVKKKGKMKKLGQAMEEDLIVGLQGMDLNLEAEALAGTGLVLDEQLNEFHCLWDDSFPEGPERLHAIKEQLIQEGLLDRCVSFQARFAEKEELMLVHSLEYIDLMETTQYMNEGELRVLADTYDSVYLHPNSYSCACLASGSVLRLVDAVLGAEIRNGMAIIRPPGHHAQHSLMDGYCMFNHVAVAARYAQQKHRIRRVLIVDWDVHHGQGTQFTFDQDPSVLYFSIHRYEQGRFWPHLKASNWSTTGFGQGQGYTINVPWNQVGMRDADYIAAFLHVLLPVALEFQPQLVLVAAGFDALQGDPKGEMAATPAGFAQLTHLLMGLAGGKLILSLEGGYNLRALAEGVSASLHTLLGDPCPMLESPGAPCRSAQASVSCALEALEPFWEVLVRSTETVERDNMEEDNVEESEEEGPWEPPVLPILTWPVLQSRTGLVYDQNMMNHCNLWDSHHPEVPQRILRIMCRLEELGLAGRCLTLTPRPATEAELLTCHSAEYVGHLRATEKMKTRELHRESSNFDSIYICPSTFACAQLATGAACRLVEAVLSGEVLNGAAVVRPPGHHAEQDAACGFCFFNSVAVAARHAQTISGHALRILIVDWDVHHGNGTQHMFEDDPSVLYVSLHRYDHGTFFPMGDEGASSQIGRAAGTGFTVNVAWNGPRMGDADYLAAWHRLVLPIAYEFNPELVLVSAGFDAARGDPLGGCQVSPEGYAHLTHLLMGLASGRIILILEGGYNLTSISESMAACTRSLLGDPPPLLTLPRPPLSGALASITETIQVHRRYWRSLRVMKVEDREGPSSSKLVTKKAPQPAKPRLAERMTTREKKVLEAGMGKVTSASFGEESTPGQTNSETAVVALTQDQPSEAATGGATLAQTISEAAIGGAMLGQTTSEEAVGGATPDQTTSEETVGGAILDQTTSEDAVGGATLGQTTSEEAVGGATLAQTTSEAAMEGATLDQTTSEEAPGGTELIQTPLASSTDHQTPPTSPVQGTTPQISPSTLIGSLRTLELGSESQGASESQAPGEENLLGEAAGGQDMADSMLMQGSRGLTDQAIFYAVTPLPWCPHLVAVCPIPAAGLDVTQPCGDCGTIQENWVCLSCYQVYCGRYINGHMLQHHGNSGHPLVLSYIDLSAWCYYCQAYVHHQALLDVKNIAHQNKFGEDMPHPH

Histone deacetylase 1 = Histone deacetylase 1 (Homo sapiens, UniProt Q13547); assay: Inhibition of recombinant human HDAC1 using Boc-L-Lys(acetyl)-MCA as substrate by fluorogenic enzymatic assay
Sequence of Histone deacetylase 1 (Q13547 whole entry): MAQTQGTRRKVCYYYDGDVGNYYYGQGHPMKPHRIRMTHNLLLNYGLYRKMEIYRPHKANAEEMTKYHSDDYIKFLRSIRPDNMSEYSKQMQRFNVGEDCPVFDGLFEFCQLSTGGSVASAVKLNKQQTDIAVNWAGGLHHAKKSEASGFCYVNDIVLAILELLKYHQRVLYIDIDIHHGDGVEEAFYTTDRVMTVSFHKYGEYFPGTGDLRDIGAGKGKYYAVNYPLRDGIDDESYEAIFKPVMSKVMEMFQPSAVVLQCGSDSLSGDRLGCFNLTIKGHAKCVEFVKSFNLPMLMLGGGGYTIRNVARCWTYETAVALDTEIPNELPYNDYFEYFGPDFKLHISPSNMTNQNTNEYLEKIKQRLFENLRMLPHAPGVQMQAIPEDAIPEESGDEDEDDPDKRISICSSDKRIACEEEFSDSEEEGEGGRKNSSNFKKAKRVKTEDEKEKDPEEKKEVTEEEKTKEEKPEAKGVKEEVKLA

[2] = biological target: T2, Histone deacetylase-like amidohydrolase (Alcaligenes sp. (strain DSM 11172) (Bordetella sp. (strain FB188)), UniProt Q70I53); assay: Inhibition of Bordetella FB188 HDAH using Boc-L-Lys(acetyl)-MCA as substrate by fluorogenic enzymatic assay
T2 sequence (Q70I53 whole entry): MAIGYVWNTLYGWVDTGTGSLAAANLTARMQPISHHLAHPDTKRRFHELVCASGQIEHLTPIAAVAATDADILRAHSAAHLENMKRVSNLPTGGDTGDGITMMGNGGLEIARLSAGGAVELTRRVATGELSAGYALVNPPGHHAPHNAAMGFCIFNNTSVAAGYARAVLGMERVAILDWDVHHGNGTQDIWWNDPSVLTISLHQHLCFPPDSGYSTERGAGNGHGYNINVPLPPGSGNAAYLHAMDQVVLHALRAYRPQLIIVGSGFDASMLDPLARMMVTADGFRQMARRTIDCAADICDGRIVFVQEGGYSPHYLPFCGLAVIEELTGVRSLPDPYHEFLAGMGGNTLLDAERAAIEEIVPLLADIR

Histone deacetylase 7 = biological target: T3, Histone deacetylase 7 (Homo sapiens, UniProt Q8WUI4); assay: Inhibition of recombinant human HDAC7 using Boc-L-Lys(trifluoroacetyl)-MCA as substrate by fluorogenic enzymatic assay
T3 sequence (Q8WUI4 whole entry): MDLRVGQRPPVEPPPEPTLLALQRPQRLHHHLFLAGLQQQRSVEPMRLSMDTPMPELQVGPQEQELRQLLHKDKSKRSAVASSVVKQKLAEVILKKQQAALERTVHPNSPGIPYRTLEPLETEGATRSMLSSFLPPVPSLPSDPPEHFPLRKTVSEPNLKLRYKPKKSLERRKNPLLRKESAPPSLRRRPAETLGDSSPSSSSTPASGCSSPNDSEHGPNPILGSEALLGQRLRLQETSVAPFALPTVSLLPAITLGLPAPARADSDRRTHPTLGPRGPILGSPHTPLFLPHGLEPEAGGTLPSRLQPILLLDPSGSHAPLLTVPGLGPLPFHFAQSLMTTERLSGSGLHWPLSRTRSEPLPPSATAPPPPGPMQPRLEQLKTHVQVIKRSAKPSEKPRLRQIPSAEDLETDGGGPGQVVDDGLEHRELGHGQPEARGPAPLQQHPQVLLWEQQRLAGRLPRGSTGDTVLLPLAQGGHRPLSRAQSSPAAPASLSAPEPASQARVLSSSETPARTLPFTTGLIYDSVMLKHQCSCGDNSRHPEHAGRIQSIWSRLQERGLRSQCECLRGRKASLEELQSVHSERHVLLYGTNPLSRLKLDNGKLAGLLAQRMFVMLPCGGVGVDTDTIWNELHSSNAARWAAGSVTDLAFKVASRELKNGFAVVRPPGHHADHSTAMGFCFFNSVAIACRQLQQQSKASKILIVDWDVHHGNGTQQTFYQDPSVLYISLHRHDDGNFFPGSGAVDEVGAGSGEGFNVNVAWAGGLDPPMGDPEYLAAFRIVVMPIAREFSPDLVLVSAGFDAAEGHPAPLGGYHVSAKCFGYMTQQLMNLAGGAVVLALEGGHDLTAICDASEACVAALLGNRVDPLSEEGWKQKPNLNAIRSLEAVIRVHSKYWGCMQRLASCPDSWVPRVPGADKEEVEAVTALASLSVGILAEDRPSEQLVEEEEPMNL

Histone deacetylase 8 = biological target: T4, Histone deacetylase 8 (Homo sapiens, UniProt Q9BY41); assay: Inhibition of recombinant human HDAC8 using Boc-L-Lys(trifluoroacetyl)-MCA as substrate by fluorogenic enzymatic assay
T4 sequence (Q9BY41 whole entry): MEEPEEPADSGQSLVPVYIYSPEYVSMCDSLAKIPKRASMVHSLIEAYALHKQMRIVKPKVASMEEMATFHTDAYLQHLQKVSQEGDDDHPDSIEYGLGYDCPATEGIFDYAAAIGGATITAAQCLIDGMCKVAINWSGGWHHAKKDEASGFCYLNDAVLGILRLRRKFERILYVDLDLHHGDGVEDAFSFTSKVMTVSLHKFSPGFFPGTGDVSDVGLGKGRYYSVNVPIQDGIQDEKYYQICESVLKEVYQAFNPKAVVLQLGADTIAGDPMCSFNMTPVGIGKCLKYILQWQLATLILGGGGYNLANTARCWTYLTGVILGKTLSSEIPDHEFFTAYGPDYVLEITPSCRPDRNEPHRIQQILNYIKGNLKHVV

Histone deacetylase [3] = assay: Inhibition of HDAC in human K562 cells using Boc-L-Lys(trifluoroacetyl)-MCA as substrate by fluorogenic cellular assay; format: cell-based
In short: (§1)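 K562 cells were grown in RPMI with 10% FCS, L-glutamine and gentamycin, then pelleted. Lysis in 50 mM Tris–HCl pH 8.5, 1 M NaCl, 1 mM MgCl₂, Triton X-100 (up to 5× pellet volume), 2 h at 37 °C. The diluted lysate replaces recombinant enzyme in the two-step fluorogenic trypsin-coupled assay with substrate at 20 µM final. Read-out is AMC fluorescence (ex 390, em 460 nm), giving IC50.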

Histone deacetylase [4] = assay: Inhibition of HDAC in human K562 cells using Boc-L-Lys(acetyl)-MCA as substrate by fluorogenic cellular assay; format: cell-based; in short: as §1

Structure (SMILES): O=C(NO)C(F)(F)C(F)(F)C(F)(F)C(F)(F)C(F)(F)C(F)(F)C(=O)Nc1cccc2ccccc12
- Kd [1]: 32 µM
- Kd (Histone deacetylase 1): 29 µM
- Kd [2]: 0.37 µM
- Kd (Histone deacetylase 7): 20 µM
- Kd (Histone deacetylase 8): 19 µM

Structure (SMILES): O=C(NO)C(F)(F)C(F)(F)C(F)(F)C(F)(F)C(F)(F)C(F)(F)C(=O)Nc1cc2ccccc2c2ccccc12
- Kd [1]: 10 µM
- Kd (Histone deacetylase 1): 18 µM
- Kd [2]: 0.29 µM
- Kd (Histone deacetylase 7): 11 µM
- Kd (Histone deacetylase 8): 5.3 µM

Structure (SMILES): CC(=O)Nc1ccc(NC(=O)C(F)(F)C(F)(F)C(F)(F)C(F)(F)C(F)(F)C(F)(F)C(=O)NO)cc1
- Kd [1]: 9.2 µM
- IC50 (Histone deacetylase [3]): > 50 µM
- Kd (Histone deacetylase 1): 18 µM
- Kd [2]: 1.3 µM
- Kd (Histone deacetylase 7): 13 µM
- IC50 (Histone deacetylase [4]): > 50 µM
- Kd (Histone deacetylase 8): 36 µM

Structure (SMILES): O=C(NO)C(F)(F)C(F)(F)C(F)(F)C(F)(F)C(F)(F)C(F)(F)C(=O)Nc1ccc(-c2cnnn2-c2ccccc2)cc1
- Kd [1]: 47 µM
- Kd (Histone deacetylase 1): 66 µM
- Kd [2]: 4.5 µM
- Kd (Histone deacetylase 7): 12 µM
- Kd (Histone deacetylase 8): > 100 µM

Structure (SMILES): O=C(Nc1ccccc1)C(F)(F)C(F)(F)C(F)(F)C(F)(F)C(F)(F)C(F)(F)C(=O)Nc1ccccc1
- Kd [1]: > 100 µM
- Kd (Histone deacetylase 1): > 100 µM
- Kd [2]: 27 µM
- Kd (Histone deacetylase 7): > 100 µM
- Kd (Histone deacetylase 8): > 100 µM

Structure (SMILES): N#Cc1ccc(NC(=O)C(F)(F)C(F)(F)C(F)(F)C(F)(F)C(F)(F)C(F)(F)C(=O)NO)cc1
- Kd [1]: 71 µM
- Kd (Histone deacetylase 1): 18 µM
- Kd [2]: 0.23 µM
- Kd (Histone deacetylase 7): 32 µM
- Kd (Histone deacetylase 8): 35 µM

Structure (SMILES): O=C(NO)C(F)(F)C(F)(F)C(F)(F)C(F)(F)C(F)(F)C(F)(F)C(=O)Nc1ccccc1-c1ccccc1
- Kd [1]: 9.2 µM
- IC50 (Histone deacetylase [3]): > 50 µM
- Kd (Histone deacetylase 1): 49 µM
- Kd [2]: 0.86 µM
- Kd (Histone deacetylase 7): 14 µM
- IC50 (Histone deacetylase [4]): > 50 µM
- Kd (Histone deacetylase 8): 5.3 µM

Structure (SMILES): Cc1ccc(NC(=O)C(F)(F)C(F)(F)C(F)(F)C(F)(F)C(F)(F)C(F)(F)C(=O)NO)cc1
- Kd [1]: > 100 µM
- Kd (Histone deacetylase 1): 14 µM
- Kd [2]: 0.27 µM
- Kd (Histone deacetylase 7): 52 µM
- Kd (Histone deacetylase 8): 34 µM

Structure (SMILES): Cc1ccc(NC(=O)C(F)(F)C(F)(F)C(F)(F)C(F)(F)C(F)(F)C(F)(F)C(=O)NO)cc1C
- Kd [1]: 24 µM
- IC50 (Histone deacetylase [3]): > 50 µM
- Kd (Histone deacetylase 1): 24 µM
- Kd [2]: 0.26 µM
- Kd (Histone deacetylase 7): 3.3 µM
- IC50 (Histone deacetylase [4]): > 50 µM
- Kd (Histone deacetylase 8): 14 µM

Structure (SMILES): O=C(NO)C(F)(F)C(F)(F)C(F)(F)C(F)(F)C(F)(F)C(F)(F)C(=O)Nc1ccc2cc3ccccc3cc2c1
- Kd [1]: 11 µM
- Kd (Histone deacetylase 1): 65 µM
- Kd [2]: 9.1 µM
- Kd (Histone deacetylase 7): 38 µM
- Kd (Histone deacetylase 8): 60 µM

Structure (SMILES): O=C(NO)C(F)(F)C(F)(F)C(F)(F)C(F)(F)C(F)(F)C(F)(F)C(=O)Nc1ccc(-c2ccccc2)cc1
- Kd [1]: 49 µM
- Kd (Histone deacetylase 1): 31 µM
- Kd [2]: 8.8 µM
- Kd (Histone deacetylase 7): 14 µM
- Kd (Histone deacetylase 8): 57 µM

Structure (SMILES): O=C(NO)C(F)(F)C(F)(F)C(F)(F)C(F)(F)C(F)(F)C(F)(F)C(=O)Nc1ccc2ccccc2c1
- Kd [1]: 6.8 µM
- IC50 (Histone deacetylase [3]): 45 µM
- Kd (Histone deacetylase 1): 12 µM
- Kd [2]: 0.16 µM
- Kd (Histone deacetylase 7): 11 µM
- IC50 (Histone deacetylase [4]): > 50 µM
- Kd (Histone deacetylase 8): 49 µM

Structure (SMILES): O=C(NO)C(F)(F)C(F)(F)C(F)(F)C(F)(F)C(F)(F)C(F)(F)C(=O)Nc1cccc(-c2ccccc2)c1
- Kd [1]: 15 µM
- Kd (Histone deacetylase 1): 30 µM
- Kd [2]: 0.45 µM
- Kd (Histone deacetylase 7): 14 µM
- Kd (Histone deacetylase 8): 60 µM

Structure (SMILES): O=C(NO)C(F)(F)C(F)(F)C(F)(F)C(F)(F)C(F)(F)C(F)(F)C(=O)Nc1ccc2ccc3cccc4ccc1c2c34
- Kd [1]: 17 µM
- Kd (Histone deacetylase 1): 22 µM
- Kd [2]: 0.6 µM
- Kd (Histone deacetylase 7): 75 µM
- Kd (Histone deacetylase 8): 47 µM

Structure (SMILES): O=C(NO)C(F)(F)C(F)(F)C(F)(F)C(F)(F)C(F)(F)C(F)(F)C(=O)Nc1ccc(-c2cn(-c3ccccc3)nn2)cc1
- Kd [1]: 8.2 µM
- Kd (Histone deacetylase 1): > 100 µM
- Kd [2]: 7 µM
- Kd (Histone deacetylase 7): 30 µM
- Kd (Histone deacetylase 8): > 100 µM

Structure (SMILES): O=C(NO)C(F)(F)C(F)(F)C(F)(F)C(F)(F)C(F)(F)C(F)(F)C(=O)Nc1ccc(Cl)cc1
- Kd [1]: 23 µM
- Kd (Histone deacetylase 1): 12 µM
- Kd [2]: 0.21 µM
- Kd (Histone deacetylase 7): 19 µM
- Kd (Histone deacetylase 8): 35 µM
